From ChEMBL document CHEMBL1687816, “Effect of antacids on the pharmacokinetics of raltegravir in human immunodeficiency virus-seronegative volunteers” (Antimicrob Agents Chemother, 2010) come the findings set out here.

The structures appear in SMILES notation.

Data set [1] relates to Homo sapiens. As to the kind of experiment: Ratio of AUC (0 to infinity) in HIV-seronegative healthy volunteers at 400 mg, po administered as single dose in presence of albuminium, magnesium and simethicone-containg antacid to AUC (0 to 12 hrs) in HIV-seronegative healthy volunteers at 400 mg, po administered as single dose. The following applies: in vivo. Type of data set: ADME, organism-based. The essentials:
(§1)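 Randomized crossover in HIV-seronegative volunteers: after an 8-h fast, a single oral 400 mg RAL dose was given with or without 30 ml antacid (2.7 g Mg hydroxide, 3 g Al hydroxide gel, 240 mg simethicone), with a 5–12 day washout. Plasma was sampled 0.5–48 h and assayed by LC/MS/MS (LLOQ 5 ng/ml). Noncompartmental analysis; log-transformed geometric mean ratios with 90% CI; paired t tests.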

Data set [2] has as its system Homo sapiens. As to the kind of experiment: Ratio of AUC (0 to infinity) in HIV-infected patients at 400 mg, po treated after 2 hrs administration of 20 mg proton pump inhibitor omeprazole to AUC (0 to infinity) in HIV-infected patients at 400 mg, po. The following applies: in vivo. It counts as ADME, organism-based.
Data set [3] in a line: AUC (0 to infinity) in HIV-seronegative healthy volunteers at 400 mg, po administered as single dose by LC-MS/MS in presence of albuminium, magnesium and simethicone-containg antacid. It counts as ADME, organism-based. Further details: dose 400 mg, time infinity, route oral. The following applies: human, plasma. In a few lines:
(§2)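 Randomized crossover in HIV-seronegative volunteers: after an 8-h overnight fast, a single observed oral 400 mg dose was given alone or with 30 ml aluminium/magnesium/simethicone antacid, with a 5- to 12-day washout between visits. Plasma was sampled at 0.5–48 h and assayed by LC/MS/MS (13C6 internal standard, linear 5–10,000 ng/ml). Noncompartmental AUC was computed by the linear-log trapezoidal rule and reported as a geometric mean.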

The subject of data set [4] is Homo sapiens. As to the kind of experiment: Ratio of AUC (0 to 12 hrs) in HIV-seronegative healthy volunteers at 400 mg, po administered as single dose in presence of albuminium, magnesium and simethicone-containg antacid to AUC (0 to 12 hrs) in HIV-seronegative healthy volunteers at 400 mg, po administered as single dose. Type of data set: ADME, organism-based. The following applies: in vivo. The essentials: as §1

A short description of data set [5]: Tmax in HIV-seronegative healthy volunteers at 400 mg, po administered as single dose by LC-MS/MS in presence of albuminium, magnesium and simethicone-containg antacid. Type of data set: ADME, organism-based. The settings on record: human, in vivo. In a few lines:
(§3)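 Single fasted 400 mg oral dose was given alone or with 30 ml antacid in a crossover design with a 5- to 12-day washout. Fasting continued for 4 h post-dose. Plasma was assayed by LC/MS/MS (LLOQ 5 ng/ml). Cmax, Tmax and 12-h concentration were read visually from the profiles.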

The subject of data set [6] is Homo sapiens. As to the kind of experiment: Ratio of Cmax in HIV-infected patients at 400 mg, po treated after 2 hrs administration of 20 mg proton pump inhibitor omeprazole to Cmax in HIV-infected patients at 400 mg, po. It counts as ADME, organism-based. The settings on record: in vivo.
The nature of data set [7]: Terminal half life in human at 400 mg BID. The following applies: in vivo, read-out: beta t1/2 (converted). It counts as ADME, organism-based.
The nature of data set [8]: Drug level in HIV-seronegative healthy volunteers blood at 400 mg, po administered as single dose after 12 hrs by LC-MS/MS. Type of data set: ADME, organism-based. The settings on record: human, read-out: Drug uptake. The essentials:
as §3

Data set [9] can be described thus: Cmax in HIV-seronegative healthy volunteers at 400 mg, po administered as single dose by LC-MS/MS. Type of data set: ADME, organism-based. Further details: dose 400 mg, route oral. The settings on record: human, in vivo. In a few lines:
as §3

Data set [10] can be described thus: Cmax in HIV-seronegative healthy volunteers at 400 mg, po administered as single dose by LC-MS/MS in presence of albuminium, magnesium and simethicone-containg antacid. Type of data set: ADME, organism-based. Further details: dose 400 mg, route oral. The following applies: human, in vivo. The essentials: as §3
Data set [11] has as its system Blood. As to the kind of experiment: Ratio of drug level in HIV-seronegative healthy volunteers blood at 400 mg after 12 hrs, po administered as single dose in presence of albuminium, magnesium and simethicone-containg antacid to drug level in HIV-seronegative healthy volunteers blood at 400 mg after 12 hrs, po administered as single dose. Type of data set: ADME, organism-based. The settings on record: human, in vivo. In a few lines:
as §1

Data set [12] can be described thus: Primary phase half life in human at 400 mg BID. It counts as ADME, organism-based. The following applies: in vivo, read-out: alphat1/2 (converted).
The nature of data set [13]: AUC (0 to 12 hrs) in HIV-seronegative healthy volunteers at 400 mg, po administered as single dose by LC-MS/MS. It counts as ADME, organism-based. Further details: dose 400 mg, time < 12 hr, route oral. The following applies: human, plasma. In a few lines: as §2
Data set [14] is described as follows: AUC (0 to 12 hrs) in HIV-seronegative healthy volunteers at 400 mg, po administered as single dose by LC-MS/MS in presence of albuminium, magnesium and simethicone-containg antacid. Type of data set: ADME, organism-based. Further details: dose 400 mg, time < 12 hr, route oral. The following applies: human, plasma. In a few lines: as §2
The subject of data set [15] is Homo sapiens. As to the kind of experiment: Toxicity in HIV-seronegative healthy volunteers assessed as occurrence of mild headache at 400 mg, po administered as single dose. Type of data set: organism-based. The following applies: in vivo. In a few lines:
(§4)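 Clinical adverse events were assessed during the two 12-h pharmacokinetic visits and at 24 and 48 h after a single oral 400 mg dose, given with or without 30 ml antacid. Events were graded with the 2004 Division of AIDS toxicity tables. Laboratory tests were run at screening and at 24 h post-dose.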

The nature of data set [16]: AUC (0 to infinity) in HIV-seronegative healthy volunteers at 400 mg, po administered as single dose by LC-MS/MS. Further details: dose 400 mg, route oral, time infinity. The settings on record: human, plasma. It counts as ADME, organism-based. In a few lines:
as §2

Data set [17] deals with Homo sapiens. As to the kind of experiment: Ratio of Cmax in HIV-seronegative healthy volunteers at 400 mg, po administered as single dose in presence of albuminium, magnesium and simethicone-containg antacid to Cmax in HIV-seronegative healthy volunteers at 400 mg, po administered as single dose. Type of data set: ADME, organism-based. The following applies: in vivo. In a few lines:
as §1

Data set [18] can be described thus: Drug level in HIV-seronegative healthy volunteers blood at 400 mg, po administered as single dose after 12 hrs by LC-MS/MS in presence of albuminium, magnesium and simethicone-containg antacid. Type of data set: ADME, organism-based. The settings on record: human, read-out: Drug uptake. In a few lines: as §3
Data set [19] in a line: Tmax in HIV-seronegative healthy volunteers at 400 mg, po administered as single dose by LC-MS/MS. It counts as ADME, organism-based. The following applies: human, in vivo. The essentials: as §3
The test system of data set [20] is Homo sapiens. In words: Ratio of drug level in HIV-infected patients at 400 mg, po treated after 2 hrs administration of 20 mg proton pump inhibitor omeprazole after 12 hrs to drug level in HIV-infected patients at 400 mg, po after 12 hrs. It counts as ADME, organism-based. The following applies: in vivo.
The subject of data set [21] is Homo sapiens. In words: Toxicity in HIV-seronegative healthy volunteers assessed as occurrence of mild headache at 400 mg, po administered as single dose in presence of 30 ml albuminium, magnesium and simethicone-containg antacid. Type of data set: organism-based. The settings on record: in vivo. In a few lines: as §4

By AUC(0-inf) is commonly meant total exposure, with the tail of the curve extrapolated. Broadly, the Tmax is the time from dosing to the highest level. Broadly, the Cmax is the peak of the concentration-time curve. The AUC(0-t) is the area under the concentration-time curve up to a stated or last time point. Consider `Cc1nnc(C(=O)NC(C)(C)c2nc(C(=O)NCc3ccc(F)cc3)c(O)c(=O)n2C)o1` [RALTEGRAVIR], for which the Ratio was determined as 0.96 in data set [1]; 3 in data set [2]; 1.08 in [4]; 4 in data set [6]; 0.33 in data set [11]; 1.53 in data set [17]. For the same molecule, the Ratio in [20] came out at 1.5. In addition, the AUC(0-inf) in data set [3] stood at 3420 ng·h/mL; in data set [16], 3540 ng·h/mL. Moreover, the Tmax in data set [5] is 1 h; in data set [19], 3 h. In addition, the half-life in data set [7] is 9 h; in [12], 1 h. Besides, the concentration at 12 h worked out at 37 ng/mL in data set [8] and 13 ng/mL in [18]. The Cmax worked out at 945 ng/mL in [9] and 1440 ng/mL in data set [10]. Further, the AUC(0-t) at 12 h in data set [13] worked out at 3040 ng·h/mL; in [14], 3300 ng·h/mL. The results for the Activity in data set [15] and in data set [21] were 25% and 42%, respectively.
